{"source": "ChEMBL document CHEMBL4130495", "about": "“Design, synthesis and biological evaluations of N-Hydroxy thienopyrimidine-2,4-diones as inhibitors of HIV reverse transcriptase-associated RNase H” (Eur J Med Chem, 2017)", "key": {"[1]": {"target": "Human immunodeficiency virus type 1 reverse transcriptase (Human immunodeficiency virus 1, UniProt Q72547)", "test": "Inhibition of RNH activity of recombinant HIV1 reverse transcriptase RNase H assessed as reduction in internal cleavage of RNA strand using RNA/DNA duplex substrate HTS-1"}, "[2]": {"target": "Human immunodeficiency virus type 1 integrase (Human immunodeficiency virus 1, UniProt Q7ZJM1)", "sequence (Q7ZJM1 whole entry)": "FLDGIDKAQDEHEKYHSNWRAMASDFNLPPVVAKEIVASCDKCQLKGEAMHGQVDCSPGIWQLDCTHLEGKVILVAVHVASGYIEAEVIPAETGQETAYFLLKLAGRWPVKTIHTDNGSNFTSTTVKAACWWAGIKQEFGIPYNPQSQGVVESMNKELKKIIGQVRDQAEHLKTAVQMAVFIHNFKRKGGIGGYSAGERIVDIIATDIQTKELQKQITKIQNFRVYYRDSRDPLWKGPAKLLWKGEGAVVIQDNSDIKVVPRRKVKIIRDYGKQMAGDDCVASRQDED", "test": "Inhibition of HIV1 integrase pre-incubated for 10 mins before DNA substrate addition and measured after 30 mins"}, "[3]": {"target": "Gag-Pol polyprotein (Human immunodeficiency virus type 1 group M subtype B (isolate HXB2)(HIV-1), UniProt P04585)", "test": "Inhibition of polymerase activity of recombinant HIV1 reverse polymerase assessed as reduction in extension of an 18 nucleotide DNA primer using template/primer and dNTPs incubated for 30 mins", "design": "species or system Human immunodeficiency virus 1", "summary_of_the_method": "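Recombinant HIV-1 RT (20 nM) was used with 40 nM template/primer (18-nt DNA primer annealed to a 100-nt DNA template) and 10 µM dNTPs in 50 mM Tris pH 7.8, 50 mM NaCl, with 1% DMSO and increasing compound concentrations. Reactions were started with 6 mM MgCl₂, run 30 min at 37 °C, and stopped with 100 mM EDTA. IC50 is reported as mean ± SD of ≥2 independent experiments.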"}, "[4]": {"test_system": "P4R5", "test": "Cytotoxicity in human P4R5 cells assessed as reduction in cell viability by MTS assay"}, "[5]": {"test_system": "Human immunodeficiency virus 1", "test": "Antiviral activity against HIV1 infected in human P4R5 cells assessed as reduction in viral infection preincubated with cells for 24 hrs followed by viral infection measured after 48 hrs by fluorescence based beta-galactosidase reporter gene based MAGI assay", "type": "functional, organism-based"}}, "data": [{"smiles": "O=c1[nH]c2cc(-c3ccccc3)sc2c(=O)n1O", "values": [{"measurement": "IC50", "setting": "[1]", "value": 0.1, "unit": "µM"}, {"measurement": "IC50", "setting": "[2]", "value": 4.5, "unit": "µM"}, {"measurement": "IC50", "setting": "[3]", "value": "> 10", "unit": "µM"}, {"measurement": "CC50", "setting": "[4]; P4R5", "value": 28, "unit": "µM"}, {"measurement": "EC50", "setting": "[5]", "value": 11, "unit": "µM"}]}, {"smiles": "Cc1csc2[nH]c(=O)n(O)c(=O)c12", "values": [{"measurement": "IC50", "setting": "[1]", "value": 0.1, "unit": "µM"}, {"measurement": "IC50", "setting": "[2]", "value": 12, "unit": "µM"}, {"measurement": "IC50", "setting": "[3]", "value": "> 10", "unit": "µM"}, {"measurement": "CC50", "setting": "[4]; P4R5", "value": 81, "unit": "µM"}, {"measurement": "EC50", "setting": "[5]", "value": "> 20", "unit": "µM"}]}, {"smiles": "O=c1[nH]c2sccc2c(=O)n1O", "values": [{"measurement": "IC50", "setting": "[1]", "value": 0.2, "unit": "µM"}, {"measurement": "IC50", "setting": "[2]", "value": 35, "unit": "µM"}, {"measurement": "IC50", "setting": "[3]", "value": "> 10", "unit": "µM"}, {"measurement": "CC50", "setting": "[4]; P4R5", "value": 54, "unit": "µM"}, {"measurement": "EC50", "setting": "[5]", "value": 18, "unit": "µM"}]}, {"smiles": "O=c1[nH]c2cc(-c3ccccc3)ccc2c(=O)n1O", "values": [{"measurement": "IC50", "setting": "[1]", "value": 0.2, "unit": "µM"}, {"measurement": "IC50", "setting": "[2]", "value": 11, "unit": "µM"}, {"measurement": "IC50", "setting": "[3]", "value": "> 10", "unit": "µM"}, {"measurement": "CC50", "setting": "[4]; P4R5", "value": 6, "unit": "µM"}, {"measurement": "EC50", "setting": "[5]", "value": 3.8, "unit": "µM"}]}, {"smiles": "O=c1[nH]c2sc(-c3ccccc3)cc2c(=O)n1O", "values": [{"measurement": "IC50", "setting": "[1]", "value": 0.084, "unit": "µM"}, {"measurement": "IC50", "setting": "[2]", "value": 2.2, "unit": "µM"}, {"measurement": "IC50", "setting": "[3]", "value": "> 10", "unit": "µM"}, {"measurement": "CC50", "setting": "[4]; P4R5 cells", "value": "> 100", "unit": "µM"}, {"measurement": "EC50", "setting": "[5]", "value": "> 20", "unit": "µM"}]}, {"smiles": "O=c1[nH]c2cc(-c3ccc(Cl)cc3)sc2c(=O)n1O", "values": [{"measurement": "IC50", "setting": "[1]", "value": 0.07, "unit": "µM"}, {"measurement": "IC50", "setting": "[2]", "value": 23, "unit": "µM"}, {"measurement": "IC50", "setting": "[3]", "value": "> 10", "unit": "µM"}, {"measurement": "CC50", "setting": "[4]; P4R5 cells", "value": "> 100", "unit": "µM"}, {"measurement": "EC50", "setting": "[5]", "value": "> 20", "unit": "µM"}]}, {"smiles": "O=c1[nH]c2scc(-c3ccc(Cl)cc3)c2c(=O)n1O", "values": [{"measurement": "IC50", "setting": "[1]", "value": 0.04, "unit": "µM"}, {"measurement": "IC50", "setting": "[2]", "value": 2.1, "unit": "µM"}, {"measurement": "IC50", "setting": "[3]", "value": "> 10", "unit": "µM"}, {"measurement": "CC50", "setting": "[4]; P4R5 cells", "value": "> 100", "unit": "µM"}, {"measurement": "EC50", "setting": "[5]", "value": 7.4, "unit": "µM"}]}, {"smiles": "O=c1[nH]c2cc(-c3ccc(Cl)cc3)ccc2c(=O)n1O", "values": [{"measurement": "IC50", "setting": "[1]", "value": 0.2, "unit": "µM"}, {"measurement": "IC50", "setting": "[3]", "value": "> 10", "unit": "µM"}, {"measurement": "CC50", "setting": "[4]; P4R5", "value": 9.9, "unit": "µM"}, {"measurement": "EC50", "setting": "[5]", "value": 4.5, "unit": "µM"}]}, {"smiles": "O=c1[nH]c2cc(-c3ccc(F)cc3)sc2c(=O)n1O", "values": [{"measurement": "IC50", "setting": "[1]", "value": 0.2, "unit": "µM"}, {"measurement": "IC50", "setting": "[2]", "value": 17, "unit": "µM"}, {"measurement": "IC50", "setting": "[3]", "value": "> 10", "unit": "µM"}, {"measurement": "CC50", "setting": "[4]; P4R5 cells", "value": "> 100", "unit": "µM"}, {"measurement": "EC50", "setting": "[5]", "value": "> 20", "unit": "µM"}]}, {"smiles": "O=C1Cc2cc(-c3ccccc3)ccc2C(=O)N1O", "values": [{"measurement": "IC50", "setting": "[1]", "value": 1.3, "unit": "µM"}, {"measurement": "IC50", "setting": "[2]", "value": 2, "unit": "µM"}, {"measurement": "IC50", "setting": "[3]", "value": "> 10", "unit": "µM"}, {"measurement": "CC50", "setting": "[4]; P4R5", "value": 19, "unit": "µM"}, {"measurement": "EC50", "setting": "[5]", "value": 16, "unit": "µM"}]}, {"smiles": "O=c1[nH]c2c(c(=O)n1O)CN(Cc1ccccc1)CC2", "values": [{"measurement": "IC50", "setting": "[2]", "value": "> 100", "unit": "µM"}, {"measurement": "IC50", "setting": "[3]", "value": "> 10", "unit": "µM"}]}, {"smiles": "O=c1[nH]c2sc(Cc3ccccc3)cc2c(=O)n1O", "values": [{"measurement": "IC50", "setting": "[1]", "value": 0.043, "unit": "µM"}, {"measurement": "IC50", "setting": "[2]", "value": 5, "unit": "µM"}, {"measurement": "IC50", "setting": "[3]", "value": "> 10", "unit": "µM"}, {"measurement": "CC50", "setting": "[4]; P4R5 cells", "value": "> 100", "unit": "µM"}, {"measurement": "EC50", "setting": "[5]", "value": "> 20", "unit": "µM"}]}, {"smiles": "Cc1c(C(=O)O)sc2[nH]c(=O)n(O)c(=O)c12", "values": [{"measurement": "IC50", "setting": "[1]", "value": 0.1, "unit": "µM"}, {"measurement": "IC50", "setting": "[2]", "value": 7.9, "unit": "µM"}, {"measurement": "IC50", "setting": "[3]", "value": "> 10", "unit": "µM"}, {"measurement": "CC50", "setting": "[4]; P4R5 cells", "value": "> 100", "unit": "µM"}, {"measurement": "EC50", "setting": "[5]", "value": "> 20", "unit": "µM"}]}, {"smiles": "Cc1sc2[nH]c(=O)n(O)c(=O)c2c1C", "values": [{"measurement": "IC50", "setting": "[1]", "value": 0.1, "unit": "µM"}, {"measurement": "IC50", "setting": "[2]", "value": 8.4, "unit": "µM"}, {"measurement": "IC50", "setting": "[3]", "value": "> 10", "unit": "µM"}, {"measurement": "CC50", "setting": "[4]; P4R5", "value": 62, "unit": "µM"}, {"measurement": "EC50", "setting": "[5]", "value": 8.9, "unit": "µM"}]}, {"smiles": "O=c1[nH]c2scc(-c3ccccc3)c2c(=O)n1O", "values": [{"measurement": "IC50", "setting": "[1]", "value": 0.1, "unit": "µM"}, {"measurement": "IC50", "setting": "[2]", "value": 1.3, "unit": "µM"}, {"measurement": "IC50", "setting": "[3]", "value": "> 10", "unit": "µM"}, {"measurement": "CC50", "setting": "[4]; P4R5 cells", "value": "> 100", "unit": "µM"}, {"measurement": "EC50", "setting": "[5]", "value": 14, "unit": "µM"}]}]}
